From ChEMBL document CHEMBL1134623, “Design and synthesis of a series of (2R)-N(4)-hydroxy-2-(3-hydroxybenzyl)-N(1)- [(1S,2R)-2-hydroxy-2,3-dihydro-1H-inden-1-yl]butanediamide derivatives as potent, selective, and orally bioavailable aggrecanase inhibitors” (J Med Chem, 2001)

Experiments:
[1] = target: 72 kDa type IV collagenase (Homo sapiens, UniProt P08253); assay: Inhibition of matrix metalloprotease-2
[2] = target: Matrix metalloproteinase-9 (Homo sapiens, UniProt P14780); assay: Inhibition of human matrix metalloprotease-9
[3] = Inhibition of aggrecanase; set-up: species or system Homo sapiens
Procedure, shortened: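 Enzyme was a partially purified preparation from IL-1-stimulated bovine nasal cartilage. No amino acid sequence was available for it when screening began.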

[4] = target: T1, Interstitial collagenase (Homo sapiens, UniProt P03956); assay: Inhibition of matrix metalloprotease-1
T1 sequence (P03956 whole entry): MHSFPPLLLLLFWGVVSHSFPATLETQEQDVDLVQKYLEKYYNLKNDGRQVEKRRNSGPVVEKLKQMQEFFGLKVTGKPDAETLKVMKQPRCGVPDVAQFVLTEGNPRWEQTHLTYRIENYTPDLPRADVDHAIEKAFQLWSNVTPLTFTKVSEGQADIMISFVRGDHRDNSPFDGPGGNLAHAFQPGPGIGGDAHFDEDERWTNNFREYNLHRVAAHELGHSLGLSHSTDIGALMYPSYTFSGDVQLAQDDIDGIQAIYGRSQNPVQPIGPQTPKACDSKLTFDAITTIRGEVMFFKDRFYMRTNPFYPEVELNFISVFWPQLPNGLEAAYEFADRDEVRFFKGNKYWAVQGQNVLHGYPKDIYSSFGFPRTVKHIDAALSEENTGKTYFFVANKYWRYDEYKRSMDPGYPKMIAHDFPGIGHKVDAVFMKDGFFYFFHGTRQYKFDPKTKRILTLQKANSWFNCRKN

[5] = target: Neutrophil collagenase (Homo sapiens, UniProt P22894); assay: Inhibition of matrix metalloprotease-8
Neutrophil collagenase, sequence (P22894 whole entry): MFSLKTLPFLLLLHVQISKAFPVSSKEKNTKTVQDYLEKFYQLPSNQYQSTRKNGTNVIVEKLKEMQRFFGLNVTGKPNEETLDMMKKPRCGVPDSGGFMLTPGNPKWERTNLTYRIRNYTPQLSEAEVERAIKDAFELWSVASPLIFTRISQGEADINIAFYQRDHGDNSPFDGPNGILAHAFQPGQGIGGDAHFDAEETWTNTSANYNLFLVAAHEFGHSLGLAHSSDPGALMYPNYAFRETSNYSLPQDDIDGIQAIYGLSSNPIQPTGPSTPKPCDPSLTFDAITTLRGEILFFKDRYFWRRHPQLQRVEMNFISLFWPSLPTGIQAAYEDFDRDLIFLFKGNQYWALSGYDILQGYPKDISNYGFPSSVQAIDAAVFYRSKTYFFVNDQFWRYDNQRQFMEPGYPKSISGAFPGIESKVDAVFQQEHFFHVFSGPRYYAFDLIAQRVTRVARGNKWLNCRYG

Matrix metalloproteinase-9, sequence (P14780 whole entry): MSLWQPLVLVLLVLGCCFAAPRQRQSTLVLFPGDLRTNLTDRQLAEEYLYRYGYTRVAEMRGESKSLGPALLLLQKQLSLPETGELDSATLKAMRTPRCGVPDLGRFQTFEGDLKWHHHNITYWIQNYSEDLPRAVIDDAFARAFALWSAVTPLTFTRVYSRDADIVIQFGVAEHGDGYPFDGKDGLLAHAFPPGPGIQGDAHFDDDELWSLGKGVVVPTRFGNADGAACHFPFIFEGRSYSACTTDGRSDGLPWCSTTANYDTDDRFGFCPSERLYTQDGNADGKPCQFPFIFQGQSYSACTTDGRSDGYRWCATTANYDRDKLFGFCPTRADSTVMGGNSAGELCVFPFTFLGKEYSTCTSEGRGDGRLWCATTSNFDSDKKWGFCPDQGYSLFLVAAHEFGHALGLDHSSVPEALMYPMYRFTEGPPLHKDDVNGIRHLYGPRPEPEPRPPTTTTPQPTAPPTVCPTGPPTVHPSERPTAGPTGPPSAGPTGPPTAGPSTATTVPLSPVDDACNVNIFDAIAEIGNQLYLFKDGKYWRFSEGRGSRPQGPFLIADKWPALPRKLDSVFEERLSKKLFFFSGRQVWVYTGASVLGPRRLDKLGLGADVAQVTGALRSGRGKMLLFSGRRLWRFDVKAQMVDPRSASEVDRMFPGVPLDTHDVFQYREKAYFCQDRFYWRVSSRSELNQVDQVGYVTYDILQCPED
72 kDa type IV collagenase, sequence (P08253 whole entry): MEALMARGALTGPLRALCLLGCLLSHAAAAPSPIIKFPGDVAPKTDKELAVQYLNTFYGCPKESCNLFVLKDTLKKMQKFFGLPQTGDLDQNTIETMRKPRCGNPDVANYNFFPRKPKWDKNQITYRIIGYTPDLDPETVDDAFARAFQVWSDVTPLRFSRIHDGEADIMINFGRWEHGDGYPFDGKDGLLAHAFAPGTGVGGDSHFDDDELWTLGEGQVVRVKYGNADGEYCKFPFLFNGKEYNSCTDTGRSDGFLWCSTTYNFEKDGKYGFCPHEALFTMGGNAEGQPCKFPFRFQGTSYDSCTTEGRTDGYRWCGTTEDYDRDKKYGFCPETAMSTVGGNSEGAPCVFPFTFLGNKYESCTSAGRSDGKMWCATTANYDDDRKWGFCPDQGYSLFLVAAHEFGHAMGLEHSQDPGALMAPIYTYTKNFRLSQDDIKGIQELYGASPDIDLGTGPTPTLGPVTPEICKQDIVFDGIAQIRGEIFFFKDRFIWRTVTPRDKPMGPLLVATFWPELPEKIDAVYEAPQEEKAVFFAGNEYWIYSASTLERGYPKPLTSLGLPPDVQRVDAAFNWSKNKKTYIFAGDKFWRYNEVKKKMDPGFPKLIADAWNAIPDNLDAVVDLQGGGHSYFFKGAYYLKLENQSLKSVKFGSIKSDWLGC

| Structure (SMILES) | Ki [1] [nM] | Ki [2] [nM] | IC50 [3] [nM] | Ki [4] [nM] | Ki [5] [nM] |
| --- | --- | --- | --- | --- | --- |
| COc1cccc(C[C@H](CC(=O)NO)C(=O)N[C@H]2c3ccccc3C[C@H]2O)c1 | 6600 | 15500 | 3140 | 95500 | 1190 |
| COc1ccc(C[C@H](CC(=O)NO)C(=O)N[C@H]2c3ccccc3C[C@H]2O)cc1 | 52 | 203 | 16.4 | 1160 | 9.2 |
| O=C(C[C@@H](Cc1ccc2c(c1)OCO2)C(=O)N[C@H]1c2ccccc2C[C@H]1O)NO | 35000 | 22000 | 790 | 50000 | 40000 |
| CC(C)C[C@H](CC(=O)NO)C(=O)N[C@@H]1c2ccccc2C[C@@H]1O | 1530 | 4200 | 13300 | 1090 | 303 |
| O=C(NO)[C@@H](NCC1CC1)[C@@H](Cc1cccc(O)c1)C(=O)N[C@H]1c2ccccc2C[C@H]1O | 6300 | 4470 | 12 | 33200 | 171 |
| O=C(C[C@@H](Cc1ccc(O)cc1)C(=O)N[C@@H]1CCc2ccccc21)NO | 31600 | 21200 | 1310 | 75000 | 15300 |
| CC(C)C[C@H](CC(=O)NO)C(=O)N[C@H]1c2ccccc2C[C@H]1O | 73 | 162 | 1700 | 82 | 37 |
| CNC(=O)[C@H](Cc1ccc(OC)cc1)NC(=O)[C@@H](CC(=O)NO)Cc1ccc(O)cc1 | 4.3 | 3.2 | 332 | 10.7 | 0.45 |
| O=C(C[C@@H](Cc1ccc(O)cc1)C(=O)N[C@H]1c2ccccc2C[C@H]1O)NO | 408 | 166 | 182 | 946 | 70 |
| CNC(=O)[C@H](Cc1ccc(OC)cc1)NC(=O)[C@@H](CC(=O)NO)CC(C)C | – | < 1 | 368 | – | 0.7 |
| O=C(C[C@@H](Cc1cccc(O)c1)C(=O)N[C@H]1c2ccccc2C[C@H]1O)NO | 1510 | 3320 | 64 | 31000 | 8600 |
